Test results published in ChEMBL document CHEMBL1140549, “Rational design of N-alkyl derivatives of 2-amino-2-deoxy-d-glucitol-6P as antifungal agents” (Bioorg Med Chem Lett, 2007).
≈ marks a conversion by molar mass, not a printed value. Calls of active or inactive are those of the source. No cut-off for these calls is given here.

Key:
[1] = biological target: Glucose-6-phosphate isomerase (Saccharomyces cerevisiae S288c) (UniProt P12709); test: Inhibition of yeast phosphoglucose isomerase upto 20 mM
[2] = test system: Saccharomyces cerevisiae; test: Antimicrobial activity against Saccharomyces cerevisiae AD by serial dilution microplate method; format: functional
In short: (§1)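 Saccharomyces cerevisiae AD lacks the seven genes for the main drug-exporting membrane proteins. ADCDR1 is AD transformed with a plasmid carrying the gene for Candida albicans Cdr1p drug exporter. MIC was read by serial dilution in microplates.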

[3] = test system: Candida albicans; test: Antifungal activity against Candida albicans by serial dilution microplate method; format: functional
[4] = test system: Nakaseomyces glabratus; test: Antifungal activity against Candida glabrata by serial dilution microplate method; format: functional
[5] = test system: Saccharomyces cerevisiae; test: Antimicrobial activity against Saccharomyces cerevisiae ADCDR1 by serial dilution microplate method; format: functional; in short: as §1
[6] = Inhibition of Candida albicans glucosamine-6P synthase by Elson-Morgan method
In short: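 Enzyme was Candida albicans GlcN-6P synthase purified to near homogeneity. Reactions ran in 25 mM phosphate buffer, pH 6.9, with 1 mM EDTA and 1 mM DTT, D-Fru-6P (0.5–7.5 mM) and L-glutamine (0.625–10 mM), plus inhibitor. Product was measured by a modified Elson–Morgan method. IC50 and Ki are means of three experiments, with SD.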

[7] = test system: Candida tropicalis; test: Antifungal activity against Candida tropicalis by serial dilution microplate method; format: functional
[8] = test system: Candida albicans; test: Drug uptake in Candida albicans assessed as uptake rate per mg dry weight; format: ADME, organism-based; details: in vivo

Sequence of Glucose-6-phosphate isomerase (Saccharomyces cerevisiae S288c) (P12709 whole entry): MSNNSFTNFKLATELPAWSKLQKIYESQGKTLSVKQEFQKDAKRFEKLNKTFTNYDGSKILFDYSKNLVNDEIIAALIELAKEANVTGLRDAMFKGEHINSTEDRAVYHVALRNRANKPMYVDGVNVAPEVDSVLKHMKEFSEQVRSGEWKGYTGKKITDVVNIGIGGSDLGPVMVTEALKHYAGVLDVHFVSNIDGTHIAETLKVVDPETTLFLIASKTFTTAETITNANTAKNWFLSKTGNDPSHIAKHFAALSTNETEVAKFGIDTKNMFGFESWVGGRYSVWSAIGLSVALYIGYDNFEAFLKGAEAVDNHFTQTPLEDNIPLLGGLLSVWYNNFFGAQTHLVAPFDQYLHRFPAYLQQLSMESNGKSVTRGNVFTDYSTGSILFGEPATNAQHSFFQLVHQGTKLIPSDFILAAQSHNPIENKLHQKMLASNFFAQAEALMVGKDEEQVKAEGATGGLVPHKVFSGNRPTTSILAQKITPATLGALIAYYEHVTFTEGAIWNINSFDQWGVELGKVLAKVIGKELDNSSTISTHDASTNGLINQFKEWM

**Q.** For `CCCN(CCC)[C@@H](CO)[C@@H](O)[C@H](O)[C@H](O)COP(=O)(O)O`, which Activity [1] is on record?
**A.** inactive

**Q.** What about the MIC [2] of the same molecule?
**A.** 80 µg/mL (≈ 232 µM)

**Q.** What about the MIC [3] of the same molecule?
**A.** 160 µg/mL (≈ 463 µM)

**Q.** What about the MIC [4] of the same molecule?
**A.** 625 µg/mL (≈ 1810 µM)

**Q.** And the MIC [5]?
**A.** 160 µg/mL (≈ 463 µM)

**Q.** And the IC50 [6]?
**A.** 52 µM

**Q.** And the Ki [6]?
**A.** 10 µM

**Q.** And the MIC [7]?
**A.** 625 µg/mL (≈ 1810 µM)

**Q.** And the Drug uptake [8]?
**A.** 4.7 nmol/mg/min

**Q.** What does the source list for `CCCCCCN[C@@H](CO)[C@@H](O)[C@H](O)[C@H](O)COP(=O)(O)O`?
**A.** Activity [1]: inactive; MIC [2]: 310 µg/mL (≈ 898 µM); MIC [3]: 625 µg/mL (≈ 1810 µM); MIC [4]: 625 µg/mL (≈ 1810 µM); MIC [5]: 310 µg/mL (≈ 898 µM); IC50 [6]: 290 µM; Ki [6]: 49 µM; MIC [7]: 310 µg/mL (≈ 898 µM); Drug uptake [8]: 4.8 nmol/mg/min

**Q.** What does the source list for `CCN(CC)[C@@H](CO)[C@@H](O)[C@H](O)[C@H](O)COP(=O)(O)O`?
**A.** Activity [1]: inactive; MIC [2]: 310 µg/mL (≈ 977 µM); MIC [3]: 310 µg/mL (≈ 977 µM); MIC [4]: 625 µg/mL (≈ 1970 µM); MIC [5]: 310 µg/mL (≈ 977 µM); IC50 [6]: 40 µM; Ki [6]: 8 µM; MIC [7]: 625 µg/mL (≈ 1970 µM); Drug uptake [8]: 3.9 nmol/mg/min

**Q.** For `CCCCN(CCCC)[C@@H](CO)[C@@H](O)[C@H](O)[C@H](O)COP(=O)(O)O`, which Activity [1] is on record?
**A.** inactive

**Q.** What about the MIC [2] of the same molecule?
**A.** 1250 µg/mL (≈ 3350 µM)

**Q.** What about the MIC [3] of the same molecule?
**A.** 312 µg/mL (≈ 836 µM)

**Q.** What about the MIC [4] of the same molecule?
**A.** 1250 µg/mL (≈ 3350 µM)

**Q.** What about the MIC [5] of the same molecule?
**A.** 1250 µg/mL (≈ 3350 µM)

**Q.** And the IC50 [6]?
**A.** 82 µM

**Q.** And the Ki [6]?
**A.** 12 µM

**Q.** What about the MIC [7] of the same molecule?
**A.** 2500 µg/mL (≈ 6700 µM)

**Q.** What about the Drug uptake [8] of the same molecule?
**A.** 5 nmol/mg/min

**Q.** With `OC(Cn1cncn1)(Cn1cncn1)c1ccc(F)cc1F` [FLUCONAZOLE] as the molecule, how does the MIC [2] read?
**A.** 4 µg/mL (≈ 13.1 µM)

**Q.** What about the MIC [3] of the same molecule?
**A.** 8 µg/mL (≈ 26.1 µM)

**Q.** What about the MIC [4] of the same molecule?
**A.** 16 µg/mL (≈ 52.2 µM)

**Q.** And the MIC [5]?
**A.** 32 µg/mL (≈ 104 µM)

**Q.** What about the MIC [7] of the same molecule?
**A.** 16 µg/mL (≈ 52.2 µM)

**Q.** Which results are given for `CCCCN[C@@H](CO)[C@@H](O)[C@H](O)[C@H](O)COP(=O)(O)O`?
**A.** Activity [1]: inactive; MIC [2]: 1250 µg/mL (≈ 3940 µM); MIC [3]: 625 µg/mL (≈ 1970 µM); MIC [4]: 1250 µg/mL (≈ 3940 µM); MIC [5]: 1250 µg/mL (≈ 3940 µM); IC50 [6]: 115 µM; Ki [6]: 20 µM; MIC [7]: 1250 µg/mL (≈ 3940 µM); Drug uptake [8]: 3.4 nmol/mg/min

**Q.** With `CCN[C@@H](CO)[C@@H](O)[C@H](O)[C@H](O)COP(=O)(O)O` as the molecule, how does the Activity [1] read?
**A.** inactive

**Q.** And the MIC [2]?
**A.** 2500 µg/mL (≈ 8640 µM)

**Q.** What about the MIC [3] of the same molecule?
**A.** 1250 µg/mL (≈ 4320 µM)

**Q.** And the MIC [4]?
**A.** 2500 µg/mL (≈ 8640 µM)

**Q.** And the MIC [5]?
**A.** 2500 µg/mL (≈ 8640 µM)

**Q.** And the IC50 [6]?
**A.** 180 µM

**Q.** And the Ki [6]?
**A.** 26 µM

**Q.** And the MIC [7]?
**A.** 2500 µg/mL (≈ 8640 µM)

**Q.** What about the Drug uptake [8] of the same molecule?
**A.** 2.9 nmol/mg/min

**Q.** For `N[C@@H](CO)[C@@H](O)[C@H](O)[C@H](O)COP(=O)(O)O`, which Activity [1] is on record?
**A.** inactive

**Q.** And the MIC [2]?
**A.** 5000 µg/mL (≈ 19100 µM)

**Q.** And the MIC [3]?
**A.** 5000 µg/mL (≈ 19100 µM)

**Q.** What about the MIC [4] of the same molecule?
**A.** 10000 µg/mL (≈ 38300 µM)

**Q.** What about the MIC [5] of the same molecule?
**A.** 5000 µg/mL (≈ 19100 µM)

**Q.** And the IC50 [6]?
**A.** 230 µM

**Q.** What about the Ki [6] of the same molecule?
**A.** 35 µM

**Q.** And the MIC [7]?
**A.** 10000 µg/mL (≈ 38300 µM)

**Q.** And the Drug uptake [8]?
**A.** 1.1 nmol/mg/min
